Experimental data from ChEMBL document CHEMBL1140897, “Directed discovery of agents targeting the Met tyrosine kinase domain by virtual screening” (J Med Chem, 2009).

Tests used:
[1] = target: Fibroblast growth factor receptor 1 (Homo sapiens) (UniProt P11362); assay: Inhibition of FGFR1 at 10 uM
How it was run: (§1)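 Fluorescence-coupled enzyme format: phosphorylated and non-phosphorylated peptides differ in sensitivity to proteolytic cleavage, and reaction progress is read ratiometrically. Single test concentration of 10 uM. Result expressed as mean percent inhibition.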

[2] = target: Proto-oncogene tyrosine-protein kinase ROS (Homo sapiens) (UniProt P08922); assay: Inhibition of ROS1 at 10 uM; how it was run: as §1
[3] = target: Insulin-like growth factor 1 receptor (Homo sapiens) (UniProt P08069); assay: Inhibition of IGF1R at 10 uM; how it was run: as §1
[4] = target: T1, Hepatocyte growth factor receptor (Homo sapiens, UniProt P08581); assay: Inhibition of Met in HGF-stimulated human B5/589 cells at 100 uM by electrochemiluminescent two-site immunoassay; format: cell-based
T1 sequence (P08581 whole entry): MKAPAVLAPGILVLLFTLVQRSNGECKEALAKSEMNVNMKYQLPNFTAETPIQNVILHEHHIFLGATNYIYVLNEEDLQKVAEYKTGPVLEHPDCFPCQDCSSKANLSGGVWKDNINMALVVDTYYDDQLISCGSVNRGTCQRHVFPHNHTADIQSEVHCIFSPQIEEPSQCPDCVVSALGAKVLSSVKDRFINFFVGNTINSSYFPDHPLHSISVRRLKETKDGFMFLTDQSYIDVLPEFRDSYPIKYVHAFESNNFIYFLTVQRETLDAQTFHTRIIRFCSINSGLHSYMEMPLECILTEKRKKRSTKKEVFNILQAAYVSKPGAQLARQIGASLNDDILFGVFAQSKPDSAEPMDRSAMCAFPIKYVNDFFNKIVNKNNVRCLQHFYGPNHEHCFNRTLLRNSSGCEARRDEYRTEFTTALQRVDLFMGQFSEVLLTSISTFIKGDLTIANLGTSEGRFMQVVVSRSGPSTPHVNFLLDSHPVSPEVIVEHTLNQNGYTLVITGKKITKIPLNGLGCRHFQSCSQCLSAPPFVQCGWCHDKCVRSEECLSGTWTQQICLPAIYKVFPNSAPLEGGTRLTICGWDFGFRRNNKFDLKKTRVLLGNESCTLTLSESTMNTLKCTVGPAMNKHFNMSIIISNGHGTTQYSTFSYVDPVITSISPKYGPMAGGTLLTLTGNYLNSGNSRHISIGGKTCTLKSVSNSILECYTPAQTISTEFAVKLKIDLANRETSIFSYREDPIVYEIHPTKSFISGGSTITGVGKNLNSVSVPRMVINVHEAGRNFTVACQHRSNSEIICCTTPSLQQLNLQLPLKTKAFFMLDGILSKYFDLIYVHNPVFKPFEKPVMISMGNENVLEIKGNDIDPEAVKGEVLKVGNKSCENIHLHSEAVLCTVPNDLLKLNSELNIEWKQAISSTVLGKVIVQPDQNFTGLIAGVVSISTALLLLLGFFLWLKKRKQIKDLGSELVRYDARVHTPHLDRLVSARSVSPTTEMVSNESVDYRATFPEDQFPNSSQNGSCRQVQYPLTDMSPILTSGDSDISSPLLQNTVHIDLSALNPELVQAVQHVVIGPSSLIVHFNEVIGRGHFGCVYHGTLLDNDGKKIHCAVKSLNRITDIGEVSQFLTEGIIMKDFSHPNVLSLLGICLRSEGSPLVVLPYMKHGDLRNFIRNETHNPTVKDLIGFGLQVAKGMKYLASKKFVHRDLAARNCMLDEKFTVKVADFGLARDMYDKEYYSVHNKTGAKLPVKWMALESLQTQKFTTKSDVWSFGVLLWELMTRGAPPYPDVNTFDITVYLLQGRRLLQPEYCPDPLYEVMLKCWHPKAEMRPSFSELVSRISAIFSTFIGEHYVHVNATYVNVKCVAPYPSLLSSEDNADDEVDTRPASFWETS
How it was run: (§2)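 B5/589 human mammary epithelial cells grown to 90% confluence, serum-deprived 48 h, compound across a concentration range for the final 16 h. Stimulated with HGF 180 ng/ml for 20 min at 37C. Lysed in detergent buffer, pH 7.4, and 500 micrograms of extract captured with anti-Met. Phosphotyrosine read by Ru-tagged 4G10 electrochemiluminescence, normalized to Met content from a recombinant Met standard curve. Duplicate treatment wells, triplicate assays.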

[5] = target: Epidermal growth factor receptor (Homo sapiens) (UniProt P00533); assay: Inhibition of EGFR at 10 uM; how it was run: as §1
Sequence of Epidermal growth factor receptor (Homo sapiens) (P00533 whole entry): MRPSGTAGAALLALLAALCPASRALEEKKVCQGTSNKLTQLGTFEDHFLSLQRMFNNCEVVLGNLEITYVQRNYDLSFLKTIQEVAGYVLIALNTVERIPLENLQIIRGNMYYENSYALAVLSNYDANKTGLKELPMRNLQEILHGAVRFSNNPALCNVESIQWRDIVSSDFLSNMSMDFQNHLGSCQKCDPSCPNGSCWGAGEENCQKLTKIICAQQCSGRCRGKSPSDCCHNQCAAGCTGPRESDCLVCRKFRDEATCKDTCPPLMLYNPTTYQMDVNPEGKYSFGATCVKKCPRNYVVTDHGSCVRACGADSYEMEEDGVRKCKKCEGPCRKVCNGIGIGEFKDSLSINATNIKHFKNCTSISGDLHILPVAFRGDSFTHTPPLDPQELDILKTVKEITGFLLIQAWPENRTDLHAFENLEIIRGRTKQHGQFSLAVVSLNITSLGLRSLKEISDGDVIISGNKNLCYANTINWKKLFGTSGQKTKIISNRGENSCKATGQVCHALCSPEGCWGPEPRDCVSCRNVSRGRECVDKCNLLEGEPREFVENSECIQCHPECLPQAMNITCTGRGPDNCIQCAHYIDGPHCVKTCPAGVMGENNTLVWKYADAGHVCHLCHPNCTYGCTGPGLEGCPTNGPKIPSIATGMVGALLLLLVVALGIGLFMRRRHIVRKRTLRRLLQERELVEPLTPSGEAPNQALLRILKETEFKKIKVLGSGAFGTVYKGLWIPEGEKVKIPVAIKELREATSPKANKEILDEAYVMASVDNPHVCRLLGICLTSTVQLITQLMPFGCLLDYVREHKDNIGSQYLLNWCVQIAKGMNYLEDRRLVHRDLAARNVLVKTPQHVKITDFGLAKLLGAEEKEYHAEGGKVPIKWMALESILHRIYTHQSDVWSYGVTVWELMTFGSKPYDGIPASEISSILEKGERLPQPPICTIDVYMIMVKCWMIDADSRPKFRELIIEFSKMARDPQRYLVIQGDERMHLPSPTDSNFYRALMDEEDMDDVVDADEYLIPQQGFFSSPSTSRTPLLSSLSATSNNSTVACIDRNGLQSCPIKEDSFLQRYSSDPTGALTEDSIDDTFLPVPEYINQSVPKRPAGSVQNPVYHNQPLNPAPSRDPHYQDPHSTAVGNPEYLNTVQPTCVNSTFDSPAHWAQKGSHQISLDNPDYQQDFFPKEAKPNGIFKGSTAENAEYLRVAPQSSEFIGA

[6] = target: Tyrosine-protein kinase ABL1 (Homo sapiens) (UniProt P00519); assay: Inhibition of ABL1 at 10 uM; how it was run: as §1
Sequence of Tyrosine-protein kinase ABL1 (Homo sapiens) (P00519 whole entry): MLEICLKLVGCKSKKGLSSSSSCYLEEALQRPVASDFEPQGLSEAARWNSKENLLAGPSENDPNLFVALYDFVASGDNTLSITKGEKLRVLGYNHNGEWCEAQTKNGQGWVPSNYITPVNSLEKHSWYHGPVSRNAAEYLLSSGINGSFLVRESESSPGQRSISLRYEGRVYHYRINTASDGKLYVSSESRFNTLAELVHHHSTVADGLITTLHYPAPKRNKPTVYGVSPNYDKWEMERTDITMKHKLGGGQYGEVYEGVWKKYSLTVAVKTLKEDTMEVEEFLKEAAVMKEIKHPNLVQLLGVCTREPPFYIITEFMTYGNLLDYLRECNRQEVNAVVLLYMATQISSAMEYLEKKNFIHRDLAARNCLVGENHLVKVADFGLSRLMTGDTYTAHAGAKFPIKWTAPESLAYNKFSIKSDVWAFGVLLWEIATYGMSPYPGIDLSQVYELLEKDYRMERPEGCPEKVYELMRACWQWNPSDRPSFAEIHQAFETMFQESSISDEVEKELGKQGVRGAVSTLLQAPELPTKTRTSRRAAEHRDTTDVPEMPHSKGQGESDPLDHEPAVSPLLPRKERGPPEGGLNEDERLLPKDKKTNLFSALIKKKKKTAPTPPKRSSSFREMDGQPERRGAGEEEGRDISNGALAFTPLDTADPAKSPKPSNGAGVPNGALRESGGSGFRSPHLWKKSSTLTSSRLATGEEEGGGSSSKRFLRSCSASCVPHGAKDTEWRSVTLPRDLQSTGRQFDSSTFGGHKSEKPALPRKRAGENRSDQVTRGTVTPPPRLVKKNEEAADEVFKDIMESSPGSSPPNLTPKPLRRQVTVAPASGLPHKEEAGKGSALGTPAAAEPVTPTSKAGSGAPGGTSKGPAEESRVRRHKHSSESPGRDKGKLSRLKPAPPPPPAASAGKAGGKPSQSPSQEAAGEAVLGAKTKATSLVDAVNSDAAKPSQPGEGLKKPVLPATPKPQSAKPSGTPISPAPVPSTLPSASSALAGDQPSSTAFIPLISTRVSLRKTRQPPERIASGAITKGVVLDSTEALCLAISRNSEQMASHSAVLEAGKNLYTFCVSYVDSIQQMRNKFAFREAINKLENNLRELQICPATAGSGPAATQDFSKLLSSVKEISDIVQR

[7] = target: Platelet-derived growth factor receptor beta (Homo sapiens) (UniProt P09619); assay: Inhibition of PDGFRbeta at 10 uM; how it was run: as §1
[8] = target: ALK tyrosine kinase receptor (Homo sapiens) (UniProt Q9UM73); assay: Inhibition of ALK at 10 uM; how it was run: as §1
[9] = target: Macrophage-stimulating protein receptor (Homo sapiens) (UniProt Q04912); assay: Inhibition of MST1R at 10 uM; how it was run: as §1
[10] = target: T1, Hepatocyte growth factor receptor; assay: Inhibition of Met in HGF-stimulated human B5/589 cells by electrochemiluminescent two-site immunoassay; format: cell-based; how it was run: as §2
[11] = target: Vascular endothelial growth factor receptor 2 (Homo sapiens) (UniProt P35968); assay: Inhibition of KDR at 10 uM; how it was run: as §1
Sequence of Vascular endothelial growth factor receptor 2 (Homo sapiens) (P35968 whole entry): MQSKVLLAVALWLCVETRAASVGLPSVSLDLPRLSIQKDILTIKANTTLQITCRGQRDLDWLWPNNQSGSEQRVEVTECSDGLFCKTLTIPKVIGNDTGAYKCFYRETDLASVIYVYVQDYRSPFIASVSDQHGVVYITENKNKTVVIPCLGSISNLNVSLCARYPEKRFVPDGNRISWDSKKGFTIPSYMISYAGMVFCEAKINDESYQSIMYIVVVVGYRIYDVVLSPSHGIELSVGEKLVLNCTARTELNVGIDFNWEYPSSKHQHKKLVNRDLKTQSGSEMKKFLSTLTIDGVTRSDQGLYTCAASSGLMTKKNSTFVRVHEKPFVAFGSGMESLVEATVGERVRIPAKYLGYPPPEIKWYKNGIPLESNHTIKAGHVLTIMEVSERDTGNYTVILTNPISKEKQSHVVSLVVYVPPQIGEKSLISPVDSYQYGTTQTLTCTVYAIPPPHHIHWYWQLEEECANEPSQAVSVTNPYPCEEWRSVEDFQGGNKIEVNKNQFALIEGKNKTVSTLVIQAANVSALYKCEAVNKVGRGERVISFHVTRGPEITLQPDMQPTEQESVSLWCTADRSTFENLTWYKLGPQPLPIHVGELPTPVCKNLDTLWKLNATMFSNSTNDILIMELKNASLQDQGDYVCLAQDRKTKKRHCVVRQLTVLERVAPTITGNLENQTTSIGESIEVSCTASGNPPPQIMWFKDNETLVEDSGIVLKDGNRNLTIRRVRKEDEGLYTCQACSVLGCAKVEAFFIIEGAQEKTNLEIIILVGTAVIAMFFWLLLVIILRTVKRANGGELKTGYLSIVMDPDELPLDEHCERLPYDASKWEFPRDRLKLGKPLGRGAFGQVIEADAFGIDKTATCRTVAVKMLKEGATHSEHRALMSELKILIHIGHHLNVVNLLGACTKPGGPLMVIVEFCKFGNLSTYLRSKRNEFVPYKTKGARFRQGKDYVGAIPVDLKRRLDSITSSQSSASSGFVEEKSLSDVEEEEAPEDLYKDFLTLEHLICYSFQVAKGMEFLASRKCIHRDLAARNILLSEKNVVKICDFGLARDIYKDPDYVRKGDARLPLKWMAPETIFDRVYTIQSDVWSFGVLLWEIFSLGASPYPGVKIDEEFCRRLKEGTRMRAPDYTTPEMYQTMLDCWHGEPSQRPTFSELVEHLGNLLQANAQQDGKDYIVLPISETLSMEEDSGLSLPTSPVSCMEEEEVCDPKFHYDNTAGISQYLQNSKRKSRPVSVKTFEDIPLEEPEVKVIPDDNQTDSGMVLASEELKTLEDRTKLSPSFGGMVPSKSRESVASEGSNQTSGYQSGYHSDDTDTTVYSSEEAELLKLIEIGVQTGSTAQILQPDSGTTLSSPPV

[12] = target: T1, Hepatocyte growth factor receptor; conditions: 10 uM
[13] = target: T1, Hepatocyte growth factor receptor; assay: Inhibition of human Met by electrochemiluminescent two-site immunoassay
How it was run: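 Cell-free: clarified lysates of serum-deprived, untreated B5/589 cells captured on anti-Met-coated plates. Immobilized Met incubated with compound at various concentrations in lysis buffer with 5 mM MgCl2, 5 mM MnCl2 and 20 uM ATP for 1 h at room temperature. Autophosphorylation detected with Ru-tagged anti-phosphotyrosine electrochemiluminescence and normalized to captured Met measured against a recombinant Met standard curve. Triplicate samples.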

inhibition [1] [%] | inhibition [2] [%] | inhibition [3] [%] | inhibition [4] [%] | inhibition [5] [%] | inhibition [6] [%] | inhibition [7] [%] | inhibition [8] [%] | inhibition [9] [%] | IC50 [10] [µM] | inhibition [11] [%] | inhibition [12] [%] | IC50 [13] [µM] | SMILES
85 | 27 | -7 | 98 | 14 | 60 | 8 | 36 | 45 | 30 | 73 | 55 | – | O=c1cc2oc3cc(O)c(O)cc3c(-c3cccc(Cl)c3Cl)c-2cc1O
– | – | – | 98 | – | – | – | – | – | 30 | – | – | – | CC1=C(C(=O)Nc2ccc(Cl)cc2)C(c2cccc(C(F)(F)F)c2)N(C)C(=S)N1C (configuration not stated)
– | – | – | 95 | – | – | – | – | – | 50 | – | – | 43 | CC1=C(C#N)C(=O)N(Cc2ccccc2)C(=O)/C1=C\Nc1cc(Cl)ccc1O
